System: Rattus norvegicus
Test: Gastrointestinal toxicity in albino rat assessed ulcer index at 39.23 […], po
Format: organism-based
Conditions: in vivo
Outline: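 Adult albino rats of both sexes (120–150 g), five per group, fasted 20 h before dosing. Compounds given orally as a suspension in 1% Tween; controls received vehicle. Dosed on three consecutive days with fasting/feeding cycles, then killed on day 4. Stomach opened along the greater curvature and rinsed with saline. Red spots counted and severity scored 0–4. Ulcer index derived from % incidence/10, mean ulcer number and mean severity.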

Compound | UI
CC(C(=O)Nc1c(C#N)c2n(c1C(=O)Nc1ccc(Cl)cc1)CCC2)c1cccc(C(=O)c2ccccc2)c1 (racemic) | 3.6
Cc1ccc(NC(=O)c2c3[nH]c(/C=C\C(=O)O)nc(=O)c3c3n2CCC3)cc1 | 18.3
Cc1ccc(NC(=O)c2c(NC(=O)C(C)c3ccc(CC(C)C)cc3)c(C#N)c3n2CCC3)cc1 (racemic) | 3.2
CC(C)Cc1ccc(C(C)C(=O)Nc2c(C#N)c3n(c2C(=O)Nc2ccccc2)CCC3)cc1 (racemic) | 0
O=C(O)CCc1nc(=O)c2c3n(c(C(=O)Nc4ccc(Cl)cc4)c2[nH]1)CCC3 | 15.66
O=C(O)/C=C\c1nc(=O)c2c3n(c(C(=O)Nc4ccccc4)c2[nH]1)CCC3 | 17.46
O=C(O)CCc1nc(=O)c2c3n(c(C(=O)Nc4ccccc4)c2[nH]1)CCC3 | 16.66
O=C(O)/C=C\c1nc(=O)c2c3n(c(C(=O)Nc4ccc(Cl)cc4)c2[nH]1)CCC3 | 17.09
CC(C(=O)Nc1c(C#N)c2n(c1C(=O)Nc1ccccc1)CCC2)c1cccc(C(=O)c2ccccc2)c1 (racemic) | 0
Cc1ccc(NC(=O)c2c3[nH]c(CCC(=O)O)nc(=O)c3c3n2CCC3)cc1 | 17.91
Cc1ccc(NC(=O)c2c(NC(=O)C(C)c3cccc(C(=O)c4ccccc4)c3)c(C#N)c3n2CCC3)cc1 (racemic) | 3.6
CC(C)Cc1ccc(C(C)C(=O)Nc2c(C#N)c3n(c2C(=O)Nc2ccc(Cl)cc2)CCC3)cc1 (racemic) | 0
O=C(c1ccccc1)c1ccc2n1CCC2C(=O)O (stereo not drawn) [KETOROLAC] | 11.6

From ChEMBL document CHEMBL1154706, “Novel substituted and fused pyrrolizine derivatives: synthesis, anti-inflammatory and ulcerogenecity studies” (Eur J Med Chem, 2010)
